# GRIN3A LBD mod: modulators (binders) of human NR3A ligand-binding domain; NR3A LBD differential scanning fluorimetry, Tm shift; 0% = protein alone, 100% = glycine-bound protein; Tm shift relative to glycine control, % at 25 µM; 340,000 compounds, 2.5% hits; AID 1259313;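 active = melting temperature shift of at least 10% of the positive control shift, at one fixed dose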
# WT yeast gro inh: growth inhibition of WT yeast, mitochondrial fusion screen. mitochondrial fusion phenotypic screen, WT strain. inhibition, % at 10 µM. 190,000 compounds, 2.1% hits; in the data active = inhibition above about 58%; tested in S. cerevisiae
# Tb MetRS inh: blocks T. brucei methionyl-tRNA synthetase activity; purified T. brucei MetRS, ATP depletion, Kinase-Glo luminescence; inhibition, % at 11.9 µM; 360,000 compounds, 0.4% hits; AID 624268;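 active = inhibition above a per-plate cutoff of the control wells' mean inhibition plus 3 SD, cut at about 5.5% in these data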;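 note: 0% = DMSO wells median and 100% = median of wells with control inhibitor compound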
#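 assay system = parasite MetRS enzyme | timing = 15 min preincubation, 2 h reaction, all 25 °C | evaluation = percent inhibition relative to median high and low control wells | medium = HEPES buffer containing pyrophosphatase, BSA, spermine, DTT | compound = single dose, 11.9 µM final nominal, 0.9% final DMSO | detection = Kinase-Glo luminescence, ATP depletion format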
# MPTP inh: permeability transition pore inhibition; isolated mouse mitochondria, Ca2+ swelling absorbance, 30 min; inhibition, % at 10 µM; 360,000 compounds, 1.4% hits; AID 602449;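 active = inhibition of 50% or more, scaled per plate between neutral and stimulator controls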;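 note: 0% = DMSO wells given calcium and 100% = 1 mM EGTA wells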
# CHOP inh: CHOP inhibition in unfolded protein response | inhibition, % at 10 µM | CHO-K1 CHOP-promoter luciferase, tunicamycin-induced, 15-18 h | 220,000 compounds, 3.8% hits;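 active = compounds that reduced the stress-induced luciferase reporter signal by more than about 70% of percent inhibition, limit read from the data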;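 note: 0% = tunicamycin plus vehicle and 100% = wells without tunicamycin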
# EBV gp42 inh: blocks Epstein-Barr virus glycoprotein 42 binding | inhibition, % (tested at 21.74 µM) | Q1HVG2 | AID 1085 | 220,000 compounds, 0.42% hits | Fluorescence polarization binding assay, mP read-out; in the data active = inhibition above about 50%
# Target sequence (Q1HVG2 whole entry, looked up): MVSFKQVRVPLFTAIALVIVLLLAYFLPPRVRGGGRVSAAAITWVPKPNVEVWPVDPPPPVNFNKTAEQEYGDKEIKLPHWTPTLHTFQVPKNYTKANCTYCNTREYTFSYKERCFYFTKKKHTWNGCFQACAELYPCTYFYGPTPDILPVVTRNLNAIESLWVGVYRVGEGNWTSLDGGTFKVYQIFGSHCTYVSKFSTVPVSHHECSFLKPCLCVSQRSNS
# An asterisk follows results filed as active; nt = no result shown. Rows were chosen to be rich in hits. Some 6.4% of all compounds tested hit in one or more screens of this group.
SMILES,GRIN3A LBD mod,WT yeast gro inh,Tb MetRS inh,MPTP inh,CHOP inh,EBV gp42 inh
O=C(O)CCc1ccc(-c2ccc(F)cc2)n1Cc1ccco1,0.4,63.5*,0.3,-0.5,13.7,-9.4
O=C(CSc1ncccc1C(=O)O)c1cccc(C(F)(F)F)c1,0.6,-5.6,0.0,-1.1,8.3,-0.6
CCOc1ccc(NC(=O)Nc2cc(-c3ccccc3)sc2C(=O)OC)cc1,21.4*,4.1,-1.1,4.1,40.1,4.7
CC(=O)N(c1ccccc1)c1nc2ccccc2s1,2.0,nt,-0.1,-1.0,nt,nt
CCC(/C=C1\Sc2ccc(OC)cc2N1CCO)=C\c1sc2ccc(OC)cc2[n+]1CCO,-4.2,84.0*,-1.3,24.1,55.4,-8.4
CC(Cc1ccccc1)N/C=C1/CC(=O)NC1=O (stereo not drawn),13.7*,3.3,0.0,-0.8,3.8,-10.3
Cc1cc(C)nc(NC(=O)/C=C/c2cccs2)c1,1.6,13.9,0.2,2.1,24.6,0.6
N#CC(C(=O)Nc1cccc(Cl)c1)=C1Nc2ccccc2N1,10.2*,-5.9,-0.4,2.4,53.7,-3.5
COc1ccc(C(=O)Nc2nc3ccc(OC)cc3s2)cc1,32.4*,nt,-1.1,0.5,nt,nt
Cc1nn(-c2ccccc2)cc1/C=N/NC(N)=S,-5.4,nt,2.4,0.0,11.9,-7.0
CC1CN(C(=O)c2ccc(COc3ccc4ccccc4c3)o2)CC(C)O1 (stereo not drawn),-8.8,7.0,-0.1,0.9,-29.4,10.7
Cc1ccc(S(=O)(=O)N(C)C)cc1NC(=O)COC(=O)CCCOc1ccccc1,-3.1,nt,-0.3,-0.3,nt,nt
CN1CCN(C(=S)Nc2ccc(Cl)c(Cl)c2)CC1,12.6*,22.9,1.5,-1.1,-15.9,3.3
CS(=O)(=O)Nc1ccc(C(=O)CC(=O)Nc2ccc([N+](=O)[O-])cc2)cc1,36.7*,nt,-0.8,0.7,nt,nt
O=C(Nc1ccc(-c2noc(COc3ccccc3Cl)n2)cc1)c1ccco1,13.5*,8.4,-1.9,0.0,-31.2,-14.6
O=C(CNc1cccc(Cl)c1)c1ccc(Cl)cc1,-0.1,-2.9,0.5,2.1,74.9*,-7.8
CCOc1ccc2ncc(C(=O)c3ccc(OC)cc3)c(N3CCN(CC)CC3)c2c1,2.3,-18.2,-0.4,-0.3,62.9,-100.6
COc1cccc(C(=O)/C=C/Nc2cccc(O)c2)c1,12.6*,1.7,0.0,0.5,23.8,-14.1
COc1ccc(CCN(C)C(=O)c2cc(S(=O)(=O)N3CCCCCC3)ccc2OC)cc1OC,2.0,nt,-0.3,-0.7,nt,nt
Cc1cc(NC(=O)Cn2nnc(-c3ccccc3N)n2)no1,25.5*,3.0,-0.5,1.4,4.1,7.1
O=C(COC(=O)CC1CC2CCC1C2)NC(=O)NCc1ccco1 (stereo not drawn),0.6,9.5,-0.1,13.8,81.8*,0.3
CC1=CSC2=NC(=O)/C(=C\c3cccn3-c3ccccc3)C(=N)N12,2.7,5.3,0.2,1.6,-6.9,4.4
S=C1NC(c2ccccc2)=CC(c2ccccc2)N1 (stereo not drawn),1.9,-4.0,-0.9,-1.5,0.1,-2.0
O=c1cc(C(F)(F)F)c2sc(N3CCCCC3)nc2[nH]1,2.2,4.0,0.4,1.4,6.0,4.4
Cc1ccnc(NC(=S)NC(=O)/C=C/c2ccc(Cl)cc2)c1,-8.1,9.7,0.6,1.3,-9.8,-5.8
SMILES,GRIN3A LBD mod,WT yeast gro inh,Tb MetRS inh,MPTP inh,CHOP inh,EBV gp42 inh
O=C(/C(=C(\[O-])c1ccccc1)[n+]1ccc2ccccc2c1)c1ccccc1,-1.6,7.5,-0.5,-2.0,20.4,73.6*
CC(C)c1c(C(=O)N/N=C/c2ccc(OCc3ccc(F)cc3)cc2)nnn1-c1nonc1N,29.2*,nt,0.5,1.0,nt,nt
CCOCCCNS(=O)(=O)c1ccc(NC(=O)c2ccc(OC)c([N+](=O)[O-])c2)cc1,16.6*,-6.4,0.0,0.2,2.3,-1.7
NNc1nc2sc3c(c2c(=O)[nH]1)CCc1ccccc1-3,-4.9,20.0,-0.4,2.6,6.7,-25.9
O=C(Nc1ccc2c(c1)OCCO2)C(c1ccnc2ccccc12)N1CCN(c2ccc(C(F)(F)F)cn2)CC1 (stereo not drawn),nt,nt,-0.4,1.6,nt,nt
CCOC(=O)c1c(C)n(C(=O)c2ccco2)c(=O)n1C(=O)c1ccco1,-2.6,-6.7,-0.7,3.2,84.9*,-0.3
CCC(=O)Nc1ccc(NC(=O)CSc2nnnn2-c2ccc3c(c2)OCCO3)cc1,0.4,-14.7,-1.0,0.1,48.7,-1.9
Cc1cnn(C(=S)NCCc2ccccc2)c1,-9.1,5.4,1.1,0.6,53.4,-9.6
Nc1ccc(-c2nc3ccc([N+](=O)[O-])cc3[nH]2)cc1,25.4*,29.9,-0.8,-9.8,6.2,-4.0
CNC(=O)c1ccsc1NC(=O)c1ccc2c(c1)CCCC2,-1.0,71.8*,-1.2,1.2,6.9,5.3
CCN1CCN(S(=O)(=O)c2ccc(Cl)c(C(=O)NCCc3ccccc3)c2)CC1,-0.4,nt,-0.1,-2.1,nt,nt
Oc1ccc(N=Nc2ccc3c(c2)OCO3)c2ccccc12,nt,nt,nt,nt,100.8*,2.0
C[C@H]1CN([C@@H](C)CO)C(=O)c2cc(Br)cnc2O[C@H]1CN(C)C(=O)c1cccnc1,nt,nt,-0.5,-1.7,nt,nt
Cc1noc(C)c1COC(=O)c1ccc2c(c1)OCCO2,1.0,18.2,-0.7,-0.3,2.8,-4.6
COc1ccc(C(=O)Nc2ccc(NC(=O)c3cccs3)c(OC)c2)cc1Cl,33.2*,11.0,-0.5,0.0,-12.9,-6.0
CSc1ncccc1C(=O)Nc1nc2c(C)cccc2s1,-7.1,20.2,-0.9,4.1,86.2*,-9.6
COc1ccc(C(=O)NNC2=Nc3cccc4cccc2c34)cc1,5.0,-3.1,0.6,2.8,-14.5,-28.0
O=C(CSc1nc(=O)[nH]c2c1CCCC2)Nc1cc(C(F)(F)F)cc(C(F)(F)F)c1,10.3*,nt,-0.5,1.5,nt,nt
Cc1nn(Cc2ccc(Cl)cc2Cl)c(Cl)c1/C=C/C(=O)OCC(=O)NCC(F)(F)F,-1.6,20.9,0.3,-2.4,76.8*,-22.1
Cn1c2ccccc2c2nnc(NN)nc21,-1.6,nt,-0.8,-1.0,-7.4,-11.9
CC(Sc1ccc(Cl)cc1)C(=O)Nc1ccccc1C(=O)N1CCOCC1 (stereo not drawn),0.1,4.6,-0.4,0.9,30.7,0.1
COc1cc(CN2CCNC(=O)C2CC(=O)N(C)CCCN2CCOCC2)cc(OC)c1 (stereo not drawn),-1.2,nt,-0.7,-0.6,nt,nt
NC(=O)Cc1ncc(C(F)(F)F)cc1Cl,0.8,3.1,-0.8,-1.1,4.6,1.0
COc1ccc(O)c(/C=N/NC(=S)NCCc2ccccc2)c1,36.1*,nt,-0.4,4.2,nt,nt
CN(CCNC(=O)CCNC(=O)Cn1ccc2ccccc2c1=O)Cc1ccccc1,0.2,-4.6,0.5,-2.7,-14.8,-21.7
CN1/C(=C/C=C(C#N)C#N)C(C)(C)c2ccccc21,4.0,-9.5,-1.3,7.3,10.9,54.4*

# Compound activity: PubChem BioAssay, several laboratories
